From ChEMBL document CHEMBL1135622, “Use of the Kohonen neural network for rapid screening of ex vivo anti-HIV activity of styrylquinolines” (J Med Chem, 2002)

Legend:
[1] = test system: Human immunodeficiency virus 1; assay: Ex vivo activity against residual viruses (% of nontreated infected cells) in cell supernatant at 100 uM concentration.; format: functional
[2] = test system: Human immunodeficiency virus 1; assay: Reduction of viral load in the cell supernatant.; format: functional, organism-based
[3] = test system: Human immunodeficiency virus 1; assay: Cytotoxicity (C) and percentage of dead cells at 100 uM concentration.; format: functional
Procedure, shortened: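 CEM lymphocytes (RPMI-1640, 10% FCS) plated in triplicate and infected with cell-free HIV-1 NL4-3; virus removed after 2 h, drug at 100 µM added in DMSO in fresh medium for 72 h. Viability by MTT (7.5 mg/mL stock), 4 h at […], formazan dissolved in SDS/HCl, absorbance at 570 nm; value given as percentage of dead cells.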

[4] = test system: Human immunodeficiency virus 1; assay: Inhibitory concentration against HIV-1 required for 50% reduction of viral load in the cell supernatant; Not reached.; format: functional, organism-based

Compound	RV [1]	IC50 [2]	Cytotoxicity [3]	NR [4]
O=C(O)c1ccc2ccc(/C=C/c3cc(O)c(O)c(I)c3)nc2c1O	3%	6.8 µM	42%	
CC(=O)Nc1ccc(/C=C/c2ccc3ccc(C(=O)O)c(O)c3n2)cc1	0%		88%	
O=C(O)c1ccc2ccc(/C=C/c3ccc4c(c3)OCO4)nc2c1O	4%	10 µM	40%	
O=C(O)c1ccc2ccc(/C=C/c3ccc([N+](=O)[O-])cc3)nc2c1O	6%		74%	
Nc1ccc(/C=C/c2ccc3ccc(C(=O)O)c(O)c3n2)cc1	8%	50 µM	40%	
O=C(O)c1ccc2ccc(/C=C/c3cc(O)cc(/C=C/c4ccc5ccc(C(=O)O)c(O)c5n4)c3)nc2c1O	100%		0%	Not reached
COc1cc(/C=C/c2ccc3ccc(C(=O)O)c(O)c3n2)cc(OC)c1O	0%	9 µM	17%	
O=C(O)c1ccc2ccc(/C=C/c3cc(O)c(O)c(O)c3)nc2c1O	0%		90%	
O=C(O)c1cccc2ccc(/C=C/c3ccc(O)c(O)c3)nc12	0%	12 µM	0%	
COc1cc(/C=C/c2ccc3ccc(C(=O)O)c(O)c3n2)cc(O)c1O	6%	12 µM	14%	
COc1cc(/C=C/c2ccc3ccc(C(=O)O)cc3n2)ccc1O	17%	20 µM	30%	
O=C(O)c1ccc2ccc(/C=C/c3cccnc3)nc2c1O	74%		74%	Not reached
O=C(O)c1ccc2ccc(/C=C/c3cc(Br)c(O)c(Br)c3)nc2c1O	13%	30 µM	8%	
O=C(O)c1ccc2ccc(/C=C/c3ccsc3)nc2c1O	0%		68%	
O=C(O)c1ccc2ccc(/C=C/c3ccc(F)c(F)c3)nc2c1O	2%	30 µM	91%	
COc1ccc(/C=C/c2ccc3ccc(C(=O)O)c(O)c3n2)cc1O	0%	54 µM	57%	
O=C(O)c1ccc2ccc(/C=C/c3ccc(O)c(O)c3)nc2c1O	0%	1.3 µM	70%	
O=C(O)c1ccc2nc(/C=C/c3ccc(O)c(O)c3)ccc2c1	4%	20 µM	0%	
Oc1ccc(/C=C/c2ccc3cccc(O)c3n2)cc1O	1%		78%	
O=C(O)c1cc(C(=O)O)c2ccc(/C=C/c3ccc(O)c(O)c3)nc2c1	5%	15 µM	0%	
O=C(O)c1ccc2ccc(/C=C/c3ccccc3)nc2c1O	0%		100%	
COc1cc(/C=C/c2ccc3ccc(C(=O)O)c(O)c3n2)ccc1O	12%	3 µM	48%	
O=C(O)c1ccc2ccc(/C=C/c3ccc(CO)cc3)nc2c1O	55%	110 µM	17%	
O=C(O)c1ccc2ccc(/C=C/c3cc(O)cc(O)c3)nc2c1O	55%		17%	Not reached
O=C(O)c1cc(/C=C/c2ccc3ccc(C(=O)O)c(O)c3n2)ccc1O	24%	80 µM	0%	
O=C(O)c1ccc2ccc(/C=C/c3ccco3)nc2c1O	70%		0%	Not reached
O=C(O)c1ccc2ccc(/C=C/c3ccc(O)cc3O)nc2c1O	42%	80 µM	26%	
O=C(O)c1ccc2ccc(/C=C/c3ccc(O)cc3)nc2c1O	26%	95 µM	50%	
O=C(O)c1cccc2nc(/C=C/c3ccc(O)c(O)c3)ccc12	5%	50 µM	0%	
